# Calls of active or inactive are those of the source. The calls are words filed in the database; no cut-off is given here.
# How the values were obtained:
# [1] = molecular target: T1, Signal transducer and activator of transcription 3 (Homo sapiens, UniProt P40763); assay: Inhibition of STAT3 in human MDA-MB-468 cells assessed as downregulation of c-Myc expression at 0.3 to 3 uM after 24 hrs by western blot analysis; assay type: cell-based; conditions: dose 0.3-3 µM
# Procedure, shortened: (§1)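 TNBC cells given vehicle (0.1% DMSO) or graded compound levels for 24 h, lysed in RIPA with PMSF and phosphatase inhibitors. BCA-quantified lysate (20–50 µg) run on SDS-PAGE, transferred to PVDF, blocked in 5% BSA. Probed overnight at 4 °C for Bcl-xL, Mcl-1 and c-Myc, with β-actin. HRP secondary, ECL detection. Three independent experiments.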
# [2] = test system: MDA-MB-231; assay: Induction of apoptosis in human MDA-MB-231 cells assessed as viable cells at 1 uM after 48 hrs by Annexin-V-FITC/propidium iodide staining based flow cytometric analysis (reference value: 93.4%); assay type: functional; conditions: read-out: Activity
# [3] = test system: A549; assay: Antiproliferative activity against human A549 cells; assay type: functional, cell-based
# [4] = test system: MDA-MB-468; assay: Induction of apoptosis in human MDA-MB-468 cells assessed as viable cells at 1 uM after 48 hrs by Annexin-V-FITC/propidium iodide staining based flow cytometric analysis (reference value: 95.5%); assay type: functional; conditions: read-out: Activity
# [5] = test system: MDA-MB-231; assay: Induction of apoptosis in human MDA-MB-231 cells assessed as necrotic cells at 1 uM after 48 hrs by Annexin-V-FITC/propidium iodide staining based flow cytometric analysis (Rvb =0.543%); assay type: functional
# [6] = molecular target: T1, Signal transducer and activator of transcription 3; assay: Inhibition of STAT3 in human MDA231-LM2-4175 cells assessed as downregulation of Bcl-xL expression at 0.3 to 3 uM after 24 hrs by western blot analysis; assay type: cell-based; conditions: dose 0.3-3 µM; procedure, shortened: as §1
# [7] = test system: MDA-MB-468; assay: Effect on total STAT3 level in human MDA-MB-468 cells at 0.3 to 3 uM measured after 3 hrs by Western blot analysis; assay type: functional, cell-based; conditions: dose 0.3-3 µM
# Procedure, shortened: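 Breast cancer cells were treated with vehicle (0.1% DMSO) or compound, then lysed in RIPA with PMSF and phosphatase inhibitors. 20–50 μg protein was run on 8 or 12% SDS-PAGE, blotted to PVDF, blocked in 5% BSA, probed with primary antibodies overnight at 4 °C, then HRP secondaries, with ECL detection.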
# [8] = molecular target: T1, Signal transducer and activator of transcription 3; assay: Inhibition of STAT3 in human MDA-MB-231 cells assessed as downregulation of Mcl-1 expression at 0.3 to 3 uM after 24 hrs by western blot analysis; assay type: cell-based; conditions: dose 0.3-3 µM; procedure, shortened: as §1
# [9] = molecular target: T1, Signal transducer and activator of transcription 3; assay: Inhibition of STAT3 in human MDA-MB-468 cells assessed as downregulation of Mcl-1 expression at 0.3 to 3 uM after 24 hrs by western blot analysis; assay type: cell-based; conditions: dose 0.3-3 µM; procedure, shortened: as §1
# [10] = Toxicity in mouse xenografted with human MDA-MB-231-4175 cells assessed as body weight loss at 5 to 15 mg/kg, […] once daily for 20 days; assay type: organism-based; conditions: in vivo, iv, dose 5-15 mg/kg, time 20 day
# Procedure, shortened: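 Female NOD-SCID mice aged 4–5 weeks, given 2×10^6–3×10^6 MDA-MB-231-4175 cells subcutaneously in the flank. At about 100 mm³ tumour volume, randomised n=6/group to vehicle (PBS with 15% Cremophor EL) or 5 or 15 mg/kg intraperitoneally daily for 20 days. Body weight tracked during treatment.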
# [11] = test system: MDA231-LM2-4175; assay: Induction of apoptosis in human MDA231-LM2-4175 cells assessed as increase in PARP cleavage at 1 uM after 48 hrs by Western blot analysis; assay type: functional, cell-based
# Procedure, shortened: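 Breast cancer cells given vehicle (0.1% DMSO) or compound, then lysed in RIPA buffer with PMSF and phosphatase inhibitors. BCA-quantified lysate (20–50 µg) run on 8 or 12% SDS-PAGE and transferred to PVDF. Blocked in 5% BSA, probed overnight at 4 °C for PARP and cleaved caspase-7, HRP secondary, ECL detection. β-actin as loading control.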
# [12] = Antitumor activity against patient-derived breast cancer cells xenografted in NOD/SCID mouse assessed as tumor growth inhibition at 15 mg/kg, ip administered once daily for 20 days; conditions: Homo sapiens, Breast cancer cell line, 480 h, read-out: TGI
# [13] = molecular target: T2, Signal transducer and activator of transcription 5A (Homo sapiens) (UniProt P42229); assay: Inhibition of STAT5 DNA binding in human MDA-MB-231 cells at 3 uM after 3 hrs by EMSA analysis; assay type: cell-based
# T2 sequence (whole entry): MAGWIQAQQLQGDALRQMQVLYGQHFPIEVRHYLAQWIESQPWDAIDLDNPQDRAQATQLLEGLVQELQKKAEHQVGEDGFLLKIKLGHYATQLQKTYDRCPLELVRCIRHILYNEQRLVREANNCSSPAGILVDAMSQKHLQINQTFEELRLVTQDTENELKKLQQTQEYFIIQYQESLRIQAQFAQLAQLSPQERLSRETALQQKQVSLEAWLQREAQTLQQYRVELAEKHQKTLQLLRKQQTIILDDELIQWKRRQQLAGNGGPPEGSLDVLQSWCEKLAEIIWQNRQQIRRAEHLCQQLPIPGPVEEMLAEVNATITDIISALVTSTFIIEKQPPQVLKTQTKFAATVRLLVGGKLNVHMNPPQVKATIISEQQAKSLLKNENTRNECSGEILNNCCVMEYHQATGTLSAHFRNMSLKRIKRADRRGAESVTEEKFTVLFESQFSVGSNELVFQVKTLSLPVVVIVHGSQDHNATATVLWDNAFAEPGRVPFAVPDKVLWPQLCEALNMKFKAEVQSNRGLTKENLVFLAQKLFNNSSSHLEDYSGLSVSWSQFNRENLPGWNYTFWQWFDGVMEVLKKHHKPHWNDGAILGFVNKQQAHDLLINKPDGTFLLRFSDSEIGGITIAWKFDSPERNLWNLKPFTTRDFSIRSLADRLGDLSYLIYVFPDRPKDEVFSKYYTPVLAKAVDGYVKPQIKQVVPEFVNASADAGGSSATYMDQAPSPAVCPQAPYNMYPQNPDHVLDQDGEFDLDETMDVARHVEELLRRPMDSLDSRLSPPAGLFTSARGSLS
# Procedure, shortened: (§2)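 Cells exposed to vehicle or compound for 3 h. Nuclear extracts prepared and BCA-quantified. Nuclear protein (8–10 µg) incubated with biotinylated STAT3 or STAT5 probe, resolved on 6% native polyacrylamide gel, transferred to nylon membrane and detected with a gel-shift kit.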
# [14] = test system: MDA-MB-468; assay: Induction of apoptosis in human MDA-MB-468 cells assessed as increase in caspase-7 cleavage at 1 uM after 48 hrs by Western blot analysis; assay type: functional, cell-based
# Procedure, shortened: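 Cells were treated with vehicle (0.1% DMSO) or compound, then analysed by western blot of RIPA lysates (20–50 μg protein, SDS-PAGE, PVDF) for PARP and cleaved caspase-7, with β-actin as loading control. Three independent experiments.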
# [15] = molecular target: T2, Signal transducer and activator of transcription 5A (Homo sapiens); assay: Inhibition of STAT5 DNA binding in human MDA-MB-468 cells at 3 uM after 3 hrs by EMSA analysis; assay type: cell-based; procedure, shortened: as §2
# T1 sequence (P40763 whole entry): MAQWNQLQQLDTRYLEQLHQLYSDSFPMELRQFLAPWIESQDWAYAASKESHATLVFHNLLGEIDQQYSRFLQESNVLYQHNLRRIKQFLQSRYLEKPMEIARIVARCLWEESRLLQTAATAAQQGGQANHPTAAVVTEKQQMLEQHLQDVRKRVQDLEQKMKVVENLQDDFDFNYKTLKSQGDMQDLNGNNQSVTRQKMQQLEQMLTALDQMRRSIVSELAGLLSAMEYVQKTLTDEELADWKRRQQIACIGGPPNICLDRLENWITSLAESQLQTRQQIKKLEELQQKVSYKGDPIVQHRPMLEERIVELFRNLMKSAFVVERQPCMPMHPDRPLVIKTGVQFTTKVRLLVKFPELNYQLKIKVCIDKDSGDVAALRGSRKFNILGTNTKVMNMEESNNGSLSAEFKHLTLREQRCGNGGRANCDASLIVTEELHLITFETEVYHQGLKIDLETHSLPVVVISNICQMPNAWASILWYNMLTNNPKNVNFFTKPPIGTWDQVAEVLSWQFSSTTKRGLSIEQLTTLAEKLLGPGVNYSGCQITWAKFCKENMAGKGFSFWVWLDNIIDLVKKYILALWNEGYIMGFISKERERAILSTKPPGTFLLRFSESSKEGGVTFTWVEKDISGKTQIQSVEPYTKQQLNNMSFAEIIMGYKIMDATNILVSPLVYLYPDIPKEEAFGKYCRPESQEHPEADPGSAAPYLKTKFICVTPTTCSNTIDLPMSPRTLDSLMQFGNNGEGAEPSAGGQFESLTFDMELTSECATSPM
structure (smiles),measurement,setting,value
O=C(Cc1c(-c2ccccc2)nc2ccccn12)Nc1ccc2c(c1)S(=O)(=O)C=C2,inhibition,[1],Active
same,viability at 1 µM,[2],83.5%
same,IC50,[3],1.1 µM
same,viability at 1 µM,[4],57.9%
same,Activity,[5],1.57%
same,inhibition,[6],Active
same,Activity,[7],inactive
same,inhibition,[8],Active
same,inhibition,[9],Active
same,Activity,[10],Non-Toxic
same,Activity,[11],Active
same,inhibition in vivo at 15 mg/kg,[12],68.9%
same,inhibition,[13],inactive
same,Activity,[14],Active
same,inhibition,[15],inactive

# — ChEMBL document CHEMBL4825680, “Structure-based discovery of potent and selective small-molecule inhibitors targeting signal transducer and activator of transcription 3 (STAT3)” (Eur J Med Chem, 2021)
